Hits are enriched below; roughly 5% of the tested compounds scored in any of these assays.
UPR XBP1 act = adaptive UPR (XBP1) activation; activation, % at 20 µM; CHO-XBP1 luciferase reporter, IRE1-XBP1 UPR activation, luminescence; percent of tunicamycin response, DMSO as zero; actives 0.33% (n = 330,000);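 active = versus positive control, 20 µM dose yields 30% or more activation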
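Material: CHO cell line with stable XBP1 luciferase reporter; buffer or medium: F12 medium containing 10% fetal bovine serum; compound: single point, 20 µM final compound, 1% DMSO; incubation: 6 h treatment, 37 °C; measured by: glow luminescence from Steady-Glo reagent; evaluation: activation, % of tunicamycin; control set: tunicamycin high, DMSO low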
CHOP UPR activ = activators of apoptotic arm of unfolded protein response (CHOP); CHO-CHOP luciferase reporter, UPR activation, luminescence; percent of tunicamycin response over DMSO baseline; activation, % at 10 µM; actives 0.34% (n = 330,000); AID 449763;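 active = at 10 µM dose, activation of 40% or more, normalized to positive control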
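Assay system: CHO cells with stable CHOP pathway luciferase reporter; Buffer or medium: F12 plus 10% serum; Times: 16-18 h cell attachment, then 6 h compound exposure, 37 °C; Signal: luciferase luminescence; Read-out basis: percent activation relative to tunicamycin control; Control set: tunicamycin high control, DMSO low control.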
T cruzi inh = T. cruzi replication inhibition; actives 1.4% (n = 300,000); T. cruzi beta-gal in NIH3T3, luminescence, 90 h; inhibition, % (concentration not given with the values); AID 1885;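 active = mean inhibition across valid replicates above about 55%, limit read from the data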;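 also: signal also drops with host cell toxicity which is not excluded here; higher percent means less beta-gal luminescence so fewer parasites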
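Read-out: Parasite load inhibition, % | Test system: Mouse NIH/3T3 fibroblasts infected with β-gal-expressing T. cruzi Tulahuen C4 | Amount: 5,000 cells/well | Medium: DMEM, 2% fetal bovine serum | Signal: GalScreen β-gal luminescence, detergent lysis, 60 min | Timing: 3 h attach, ≥90 h co-culture | Also added: Tulahuen C4 trypomastigotes, 5000/well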
CSC inhib = blocks cancer stem cells; cancer stem cell-like cells viability, luminescence; inhibition, % at 7.5 µM; actives 1.1% (n = 300,000); in the data active = inhibition above about 75%; tested in HMLE shEcad cells
Mdm2-MdmX inh = inhibitors of human Mdm2/MdmX interaction. SaOS-2 split-luciferase Mdm2/MdmX complementation, luminescence. actives 3% (n = 330,000). inhibition, % at 8 µM;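 active = inhibition of at least 50% at 8 µM in the primary screen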
Beta apoptosis = beta cell apoptosis inhibition; INS-1E cytokine-induced death, ATP luminescence, 48 h; percent of positive-control rescue, neutral wells zero; protection from apoptosis, % (no concentration beside the values); actives 0.8% (n = 300,000); AID 435005;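 active = Every replicate reaches about 75%, or at least half do and their mean reaches it too, limit read from the data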;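 also: higher means more ATP so stronger rescue from cytokine killing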
Mdm2-MdmX conf = human Mdm2/MdmX binding inhibition, confirmed; shares compounds with Mdm2-MdmX inh; luminescent assay; inhibition, % at 8 µM; actives 55% (n = 10,000); in the data active = inhibition above about 40%
Full FLuc ctr = full-length luciferase inhibition in Mdm2/MdmX counter-screen; shares compounds with Mdm2-MdmX inh; SaOS-2 full-length luciferase counterscreen, luminescence; inhibition, % at 8 µM; actives 77% (n = 6,200); AID 504607;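 active = mean inhibition at 8 µM reaching about 37%, which flags the compound as non-specific, limit read from the data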;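 also: p53-null SaOS-2 cells with luciferase driven by a doxycycline-inducible promoter; compound on cells about two nights before reading with doxycycline added after day one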
Of the large screens only hits and unclear results are named; the others gave an inactive call (follow-up assays come after a bar, where shown).

Cc1ccc2sc(N(CCCN(C)C)C(=O)c3ccc(S(=O)(=O)N(C)Cc4ccccc4)cc3)nc2c1C	T cruzi inh 59.8, Mdm2-MdmX inh 99.6 (no result: Beta apoptosis) | Mdm2-MdmX conf 49.1 | Full FLuc ctr 46.4
COc1cccc(-c2sc3ccccc3c2-c2ccc(OCCN3CCCCC3)cc2)c1	CSC inhib 104, Mdm2-MdmX inh 95 (no result: T cruzi inh) | Mdm2-MdmX conf inactive
CC1=NN(c2cccc(C(=O)O)c2)C(=O)/C1=C\C=C\c1ccco1	none
COc1ccc(C(C[N+](=O)[O-])c2c(-c3ccccc3)cc3ccccn23)cc1 (stereo not drawn)	CSC inhib inconclusive, Mdm2-MdmX inh 96.4 | Mdm2-MdmX conf inactive
COc1ccc(/C=C(\C#N)c2nc3ccc(C)cc3[nH]2)cc1Oc1ccc(C(F)(F)F)cc1[N+](=O)[O-]	Mdm2-MdmX inh 83.2 | Mdm2-MdmX conf inactive
COc1ccc(N2CC(C(=O)Nc3cccc(OC(C)C)c3)CC2=O)cc1 (stereo not drawn)	none (no result: Beta apoptosis)
O=C(Nc1ccc(Cl)cc1)c1nc[nH]c1C(=O)NCCCNC(=O)c1[nH]cnc1C(=O)Nc1ccc(Cl)cc1	Mdm2-MdmX inh 97 (no result: T cruzi inh, CSC inhib) | Mdm2-MdmX conf inactive
CC(C)(C)OC(=O)CNC(=O)c1[nH]cnc1C(=O)Nc1ccc(CNC(=O)OC(C)(C)C)cc1	Mdm2-MdmX inh 62.6 | Mdm2-MdmX conf 54.1 | Full FLuc ctr 74.2
COc1ccc(CN2CCCC(CNC(=O)c3ccc(F)cc3)C2)c(F)c1 (stereo not drawn)	none
CCN(CC)CCn1c(SCC(=O)NCc2ccco2)nc2c(sc3ccccc32)c1=O	none
CN(Cc1ccccc1)S(=O)(=O)c1ccc(N2CCOCC2)nc1	none
Nc1nc(NC(=O)CCC(=O)O)nn1-c1ccccc1	none
Cc1csc(NC(=O)CSc2nnc3c4ccccc4nc(C(C)(C)C)n23)n1	Mdm2-MdmX inh 68.9 (no result: CSC inhib, Beta apoptosis) | Mdm2-MdmX conf 60.0 | Full FLuc ctr 56.5
CC(C)(C)c1ccc(S(=O)(=O)NCC(=O)N2CCN(Cc3ccccc3)CC2)cc1	none
FC(F)(F)c1cccc(Sc2nc(-c3ccccc3)nnc2C(F)(F)F)c1	Mdm2-MdmX inh 55 (no result: CSC inhib) | Mdm2-MdmX conf inactive
Cc1ccc(OCCn2cc(C(=S)N3CCCC3)c3ccccc32)cc1C	Mdm2-MdmX inh 96 | Mdm2-MdmX conf 91 | Full FLuc ctr 54
CC(=O)N(C1=C(N2CCOCC2)C(=O)c2ccccc2C1=O)c1ccc(C(=O)O)cc1	none
CN1CCN(C2CCN(Cc3ccc(O)c4ncccc34)CC2)CC1	none (no result: T cruzi inh)
CCCCCc1cc(=O)oc2c(C(CCN3CCCC3)c3ccc(N(C)C)cc3)c(OC)cc(OC)c12 (stereo not drawn)	Mdm2-MdmX inh 97 | Mdm2-MdmX conf inactive | Full FLuc ctr 53
COc1cc2nc(SCC(N)=O)n(CCC3=CCCCC3)c(=O)c2cc1OC	Mdm2-MdmX inh 79.6 | Mdm2-MdmX conf inactive
CN(C)c1ncnc2c1ncn2C1OC(CO)C(O)C1O (stereo not drawn)	T cruzi inh inconclusive, Mdm2-MdmX inh 76 (no result: CSC inhib) | Mdm2-MdmX conf 43 | Full FLuc ctr inactive
CC(=O)[C@@]1(O)CCC2C3CC[C@H]4C[C@@H](O)CC[C@]4(C)C3CC[C@@]21C (stereo partly drawn)	none (no result: T cruzi inh)
CC(=O)c1c(-c2ccccc2)[nH]c2ccccc12	Mdm2-MdmX inh 52 | Mdm2-MdmX conf inactive
O=C(CCc1nnc(Cc2ccc(-c3ccccc3)cc2)o1)NCCc1cccnc1	none
Cc1ccc(N=Cc2nc(/C=C/c3cccc([N+](=O)[O-])c3)oc2O)cc1	Mdm2-MdmX inh 94.2 (no result: CSC inhib) | Mdm2-MdmX conf inactive

High-throughput results deposited in PubChem BioAssay by several laboratories.
